From PMC2857554 (Nature chemical biology, 2010)

How the values were obtained:
U2OS cells [1] = assay: Intracellular Aurora B kinase activity, immunoblot; type: cell-based; settings: taxol and MG132, mitotic shake-off
[2] = tested on: UTRM10 cells expressing LAP-Mps1 M602Q; assay: pHistone H3 immunoblot in cells expressing inhibitor-resistant Mps1; type: cell-based; settings: thymidine/taxol arrest; VX-680 2 µM
mammalian cells = settings: cited from earlier work
Mps1 = settings: cited from earlier work
hTERT-RPE1 cells = assay: PARP cleavage immunoblot; type: cell-based; settings: 25 µM
Hela S3 or U2OS cells = assay: Centrosome duplication in cycling cells; type: cell-based; settings: 10 µM, 1 or 2 cell doublings
Method in brief: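 Hela S3 and U2OS cells on 12-mm coverslips were synchronized, then cycled in test compound or DMSO for one or two cell cycles. Mitotic spindles were stained for centrin, α-tubulin and DNA. The percentage of mitotic cells with fewer than 4 centrin dots was scored, counting 135–300 cells per arm. Results are mean ± SD from three independent experiments.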

HCT116 cells [3] = assay: Colony outgrowth assay; type: cell-based; settings: 5–10 µM, 10 days
HCT116 cells [4] = assay: PARP cleavage immunoblot; type: cell-based
Method in brief: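 HCT116 cells in McCoy's 5A with 10% FBS were treated with test compound at a series of concentrations. Lysates were collected at 24, 48 and 72 h and immunoblotted for PARP cleavage.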

U2OS cells [5] = assay: Mitotic escape assay; type: cell-based
[6] = tested on: PtK2 cells stably expressing HsMad2-EYFP; assay: Mad2 kinetochore establishment assay; type: cell-based, Potorous tridactylus; settings: 10 µM, NEB to NER
[7] = tested on: U2OS cells with Plk4 overexpression; assay: Proliferation assay of PLK4-overexpressing U2OS cells; type: cell-based; settings: 48, 72, 96 hours
HCT116 cells [8] = assay: Proliferation assay; type: cell-based
Aurora B = Aurora B (Homo sapiens, UniProt Q96GD4); assay: Lanthascreen in vitro assay on Aurora B; type: binding; settings: in vitro assays
[9] = tested on: U2OS H2B–GFP cells with Plk4 overexpression; assay: Time-lapse of mitosis in cells with extra centrosomes; type: cell-based; settings: extra centrosome containing cells
Method in brief: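 U2OS H2B–GFP cells with doxycycline-inducible Plk4 were blocked in thymidine for 18 h, then released into doxycycline (2 µg·ml−1) for 10 h. A second 18 h thymidine block followed, then release into medium for 6 h. Cells were treated with 5 µM test compound and imaged by time-lapse at 37°C, 5% CO2.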

MCF10A cells = assay: PARP cleavage immunoblot; type: cell-based; settings: 25 µM
UTRM10 cells = assay: Centriole overduplication under hydroxyurea; type: cell-based; settings: 10 or 25 µM with hydroxyurea, 48 hours
Method in brief: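 UTRM10 cells co-treated for 48 h with hydroxyurea (4 mM) plus test compound (10 or 25 µM) or DMSO vehicle. Centrioles were scored by centrin immunostaining, with about 433–485 cells counted per condition. Results are mean ± SD of three independent experiments.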

[10] = tested on: Hela S3 cells expressing histone H2B-GFP; assay: Mitotic escape, time-lapse, nocodazole arrest; type: cell-based; settings: nocodazole-arrested cells
Method in brief: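 Hela S3 cells expressing H2B-GFP were treated with nocodazole with or without test compound. They were imaged in a heated chamber (37°C, 5% CO2), with DIC and GFP frames every 5 min across 5 z-planes. Mitotic exit was scored by nuclear envelope reassembly, counting 150 cells per population.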

Chain of Aurora B (Q96GD4 whole entry): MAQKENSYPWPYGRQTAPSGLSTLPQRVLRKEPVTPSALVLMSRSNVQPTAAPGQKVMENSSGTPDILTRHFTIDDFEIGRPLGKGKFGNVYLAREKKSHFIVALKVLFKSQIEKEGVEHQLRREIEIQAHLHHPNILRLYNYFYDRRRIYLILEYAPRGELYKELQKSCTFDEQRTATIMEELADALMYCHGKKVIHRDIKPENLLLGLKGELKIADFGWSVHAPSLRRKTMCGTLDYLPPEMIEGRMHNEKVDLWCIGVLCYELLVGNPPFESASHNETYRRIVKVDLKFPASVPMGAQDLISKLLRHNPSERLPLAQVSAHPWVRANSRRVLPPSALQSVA

Row | SMILES | hyperphosphorylation status of Mps1 (mobility shift) (U2OS cells [1]) | phosphorylation of Aurora B at Thr232 (U2OS cells [1]) | mitotic escape despite LAP-Mps1 M602Q [2] | effectiveness in mammalian cells (mammalian cells) | inhibition of Mps1 kinase activity in S. cerevisiae (Mps1) | apoptosis-associated PARP cleavage (hTERT-RPE1 cells) | mitotic cells containing less than 4 centrioles, versus vehicle (Hela S3 or U2OS cells) | cell viability and clonal survival (HCT116 cells [3]) | onset of PARP cleavage (apoptosis) (HCT116 cells [4]) | 4c pHistone H3 negative cells, flow cytometry (U2OS cells [5]; nocodazole-arrested cells) | cyclin B protein levels (U2OS cells [5]; thymidine/nocodazole arrest, 4 hrs inhibitor, reversed by MG132) | less time spent in mitosis versus DMSO [6] | additional cytotoxicity versus parental U2OS [7] | cytotoxic concentrations (HCT116 cells [8]) | activity against Aurora B in vitro (Aurora B) | decrease in time spent in mitosis [9] | apoptosis-associated PARP cleavage (MCF10A cells) | effect on centriole overduplication (UTRM10 cells) | time within which the majority of cells escape mitosis [10]
1 | Cc1cc(Nc2cc(N3CCN(C)CC3)nc(Sc3ccc(NC(=O)C4CC4)cc3)n2)n[nH]1 [VX-680] | did not adversely affect | inhibited | still capable of executing an efficient mitotic escape |  |  |  |  |  |  |  |  |  |  |  |  |  |  |  | 
2 | O=c1[nH]c2ccc(Br)cc2o1 [cincreasin] |  |  |  | ineffective | effective |  |  |  |  |  |  |  |  |  |  |  |  |  | 
3 | COc1cc(N2CCC(O)CC2)ccc1Nc1cc(Nc2ccccc2S(=O)(=O)C(C)C)c2cc[nH]c2n1 [Mps1-IN-1] |  | dose-dependent reduction |  |  |  | little-to-no apoptosis-associated PARP cleavage | no significant difference | severe loss of cell viability and clonal survival | 48 h | dose-dependent accumulation of 4c pHistone H3 negative cells | dropped with increasing concentration | roughly 40% | no detectable additional cytotoxicity | 5 to 10 µM | does not exhibit activity against Aurora B | 4 fold | little-to-no apoptosis-associated PARP cleavage | no effect | ≤ 1 h
